Measured values reported in ChEMBL document CHEMBL3352049, “Taxanes with high potency inducing tubulin assembly overcome tumoural cell resistances” (Bioorg Med Chem, 2014).
pIC50: −log10 of the molar value. Activity calls are given as the source filed them. No cut-off for these calls is given here.

Legend:
[1] = tested on: A2780; assay: Cytotoxicity against human A2780 cells by MTT assay; type: functional, cell-based
[2] = Cytotoxicity against human A2780AD cells by MTT assay; type: functional, cell-based; conditions: A2780 ADR
[3] = Resistance ratio of IC50 for human A2780AD cells to IC50 for human A2780 cells; type: functional, A2780 ADR
[4] = Cytotoxicity against human MCF7/R cells by MTT assay; type: functional, cell-based; conditions: MCF7R
[5] = tested on: HeLa; assay: Cytotoxicity against human HeLa cells by MTT assay; type: functional, cell-based
Outline: (§1)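 MTT assay run as a modified version of an earlier method. IC50 in nM is the mean ± SEM of three independent assays. Relative resistance is the IC50 in the resistant line (1A9 tubulin mutants, or βIII-transfected HeLa) divided by the IC50 in the parental line (1A9 or HeLa).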

[6] = tested on: HeLa; assay: Cytotoxicity against human HeLa cells transfected with wild-type tubulin beta3 by MTT assay; type: functional, cell-based; outline: as §1
[7] = tested on: HeLa; assay: Resistance ratio of IC50 for human HeLa cells transfected with wild-type tubulin beta3 to IC50 for human HeLa cells; type: functional
Outline: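 Relative resistance is the IC50 in HeLa cells transfected with wild-type βIII-tubulin divided by the IC50 in parental HeLa cells. Each IC50 (nM) is the mean ± SEM of three independent assays.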

[8] = tested on: 1A9; assay: Cytotoxicity against human 1A9 cells by MTT assay; type: functional, cell-based; outline: as §1
[9] = Cytotoxicity against human 1A9PTX10 cells by MTT assay; type: functional, cell-based; conditions: 1A9/ptx-10; outline: as §1
[10] = tested on: 1A9; assay: Resistance ratio of IC50 for human 1A9PTX10 cells to IC50 for human 1A9 cells; type: functional
Outline: (§2)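 Relative resistance is the IC50 in the 1A9 tubulin-mutant line divided by the IC50 in parental 1A9 ovarian carcinoma cells. Each IC50 (nM) is the mean ± SEM of three independent assays.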

[11] = Cytotoxicity against human 1A9PTX22 cells by MTT assay; type: functional, cell-based; conditions: 1A9/ptx-22; outline: as §1
[12] = tested on: 1A9; assay: Resistance ratio of IC50 for human 1A9PTX22 cells to IC50 for human 1A9 cells; type: functional; outline: as §2
[13] = Cytotoxicity against human 1A9/A8 cells by MTT assay; type: functional, cell-based; outline: as §1
[14] = tested on: 1A9; assay: Resistance ratio of IC50 for human 1A9/A8 cells to IC50 for human 1A9 cells; type: functional
[15] = tested on: A549; assay: Effect on microtubule cytoskeleton in human A549 cells assessed as induction of micronuleated cells with short microtubules in cytoplasm at 60 to 120 nM after 24 hrs by immunofluorescence assay; type: cell-based
Outline: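 A549 cells were grown overnight on coverslips, then given DMSO vehicle or ligand (60 or 120 nM) for 24 h. Cells were permeabilized with Triton X-100 and fixed in 3.7% formaldehyde. Microtubules were stained with DM1A α-tubulin antibody and DNA with Hoechst 33342. Preparations were viewed by epifluorescence microscopy.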

[16] = tested on: A2780; assay: Cell cycle arrest at G2/M phase in human A2780 cells at 30 nM after 20 hrs by flow cytometry; type: functional, cell-based
[17] = tested on: A2780; assay: Cell cycle arrest at G2/M phase in human A2780 cells at 60 nM after 20 hrs by flow cytometry; type: functional, cell-based
[18] = Cell cycle arrest at G2/M phase in human A2780AD cells at 30 nM after 20 hrs by flow cytometry; type: functional, cell-based; conditions: A2780 ADR
[19] = Cell cycle arrest at G2/M phase in human A2780AD cells at 60 nM after 20 hrs by flow cytometry; type: functional, cell-based; conditions: A2780 ADR
[20] = tested on: A549; assay: Cell cycle arrest at G2/M phase in human A549 cells at 30 nM after 20 hrs by flow cytometry; type: functional, cell-based
[21] = tested on: A549; assay: Cell cycle arrest at G2/M phase in human A549 cells at 60 nM after 20 hrs by flow cytometry; type: functional, cell-based
[22] = target: Tubulin (Bos taurus) (UniProt Q6B856+Q862L2+Q862F3); assay: Induction of calf brain tubulin polymerization assessed as tubulin concentration required to form microtubules by electron microscopy
Outline: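 Critical tubulin concentration found by centrifugation and quantification of the polymer formed. Polymers adsorbed onto formvar/carbon-coated copper grids, stained with 1% uranyl acetate, and viewed by electron microscopy at 100 kV.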

[23] = tested on: microtubule (Bos taurus); assay: Binding affinity to microtubule (Bos taurus) by STD NMR spectroscopy
[24] = tested on: microtubule (Bos taurus); assay: Binding affinity to microtubule (Bos taurus) by TR-NOESY spectroscopy
[25] = tested on: microtubule (Bos taurus); assay: Binding affinity to microtubule (Bos taurus) after 30 mins at 26 degC by flutax-2 displacement method
[26] = tested on: microtubule (Bos taurus); assay: Binding affinity to microtubule (Bos taurus) after 30 mins at 27 degC by flutax-2 displacement method
[27] = tested on: microtubule (Bos taurus); assay: Binding affinity to microtubule (Bos taurus) after 30 mins at 30 degC by flutax-2 displacement method
[28] = tested on: microtubule (Bos taurus); assay: Binding affinity to microtubule (Bos taurus) after 30 mins at 32 degC by flutax-2 displacement method
[29] = tested on: microtubule (Bos taurus); assay: Binding affinity to microtubule (Bos taurus) after 30 mins at 35 degC by flutax-2 displacement method
[30] = tested on: microtubule (Bos taurus); assay: Binding affinity to microtubule (Bos taurus) after 30 mins at 37 degC by flutax-2 displacement method
[31] = tested on: microtubule (Bos taurus); assay: Binding affinity to microtubule (Bos taurus) after 30 mins at 40 degC by flutax-2 displacement method
[32] = tested on: microtubule (Bos taurus); assay: Binding affinity to microtubule (Bos taurus) after 30 mins at 42 degC by flutax-2 displacement method

CC(=O)O[C@@]12CO[C@@H]1C[C@H](O)[C@@]1(C)C(=O)[C@H](OC(=O)N(C)C)C3=C(C)[C@@H](OC(=O)[C@H](O)[C@H](C=C(F)F)NC(=O)OC(C)(C)C)C[C@@](O)([C@@H](OC(=O)c4ccccc4)[C@H]21)C3(C)C
pIC50 [1]: 8.46
pIC50 [2]: 7.82
Ratio IC50 [3]: 4.3
pIC50 [4]: 8.37
pIC50 [5]: 8.60
pIC50 [6]: 8.46
Ratio IC50 [7]: 1.4
pIC50 [8]: 8.49
pIC50 [9]: 8.28
Ratio IC50 [10]: 1.6
pIC50 [11]: 8.15
Ratio IC50 [12]: 2.2
pIC50 [13]: 8.40
Ratio IC50 [14]: 1.2
Activity [15]: Active
Activity [16]: Active
Activity [17]: Active
Activity [18]: Active
Activity [19]: Active
Activity [20]: Active
Activity [21]: Active
Activity [22]: 0.3 µM
Activity [23]: Active
Activity [24]: Active
Kb [25]: 15 ×10⁷ /M
Kb [26]: 14 ×10⁷ /M
Kb [27]: 13 ×10⁷ /M
Kb [28]: 13 ×10⁷ /M
Kb [29]: 10 ×10⁷ /M
Kb [30]: 10 ×10⁷ /M
Kb [31]: 10 ×10⁷ /M
Kb [32]: 8 ×10⁷ /M
